The structures appear in SMILES notation.

In ChEMBL document CHEMBL1136746 (2003) one finds Papp and Hemolysis data, which are given here for two compounds.

The subject of one assay is Caco-2. In words: Apparent Permeability through Caco-2 cell monolayers (n = 4). Type of assay: functional, cell-based. The essentials: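 Caco-2 cells seeded on polycarbonate inserts (0.45 µm pore, 6.5 mm) and grown 21 days to differentiate; TEER >400 Ω/cm² before and after. ³H-acetylated peptide or [¹⁴C]mannitol (200 µM) added apically in HBSS/25 mM HEPES pH 7.4, 37 °C, shaken 400 rpm. Receiver chamber swapped at 30, 90, 150 min; scintillation counting. Papp averaged over four replicates.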

Assay [1] is filed under the species Rattus norvegicus. Description: Percent Hemolysis observed in rat red blood cells when Treated with 2 mM concentration. Type of assay: functional.
The species entered for assay [2] is Rattus norvegicus. In words: Percent Hemolysis observed in rat red blood cells when Treated with 1 mM concentration. It counts as functional.
The species named for assay [3] is Rattus norvegicus. In words: Percent Hemolysis observed in rat red blood cells when Treated with 5 mM concentration. It counts as functional.

For `OC[C@@H](O)[C@@H](O)[C@H](O)[C@H](O)CO`, the Papp in the assay with Caco-2 was 5.88 10e-6 cm s-1.
Turning to `CCCCCCCCCCCCOS(=O)(=O)[O-].[Na+]` [SODIUM LAURYL SULFATE], the Hemolysis in the assay filed under Rattus norvegicus [1] was determined as 51.54%; in the assay listed under Rattus norvegicus [2], 12.25%; in the assay filed under Rattus norvegicus [3], 62.66%.

By Papp is commonly meant the rate of passage across a membrane or cell layer, normalised by area and donor concentration.
